Measurements: ChEMBL document CHEMBL4038284, “Synthesis of novel quinoline-based 4,5-dihydro-1H-pyrazoles as potential anticancer, antifungal, antibacterial and antiprotozoal agents” (Eur J Med Chem, 2017)
Converted amounts (≈) assume the structure as drawn.

Experiments:
[1] = tested on: Trypanosoma cruzi; assay: Antitrypanosomal activity against Trypanosoma cruzi Tulahuen intracellular amastigote harboring LacZ infected in human U937 cells after 72 hrs by CPRG/Nonidet reagent based spectrophotometric method; assay type: functional, cell-based; details: U-937, 72 h
In short: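 U-937 cells at 2.5 × 10^5 cells/mL in RPMI-1640 with 10% serum and 0.1 µg/mL PMA were infected with β-galactosidase-transfected Tulahuen epimastigotes at 5 parasites per cell. Infected cells were exposed to 50, 12.5, 3.125 and 0.78 µg/mL for 72 h. CPRG (100 uM) and 0.1% Nonidet P-40 were added for 3 h, read at 570 nm. EC50 by Probit. Triplicate, at least two experiments; benznidazole as reference.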

[2] = tested on: Candida albicans; assay: Growth inhibition of Candida albicans ATCC 10231 at 250 ug/ml incubated for 48 hrs under dark condition by broth microdilution method relative to control; assay type: functional; details: ATCC 10231, 48 h, read-out: GI
In short: (§1)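 CLSI M27-A3 broth microdilution in RPMI-1640, DMSO ≤1%. Inoculum 1-5 × 10^3 CFU/mL. Incubated 48 h at 30 °C, dark. % inhibition = 100 − (OD405 test − sterility control)/(OD405 growth control − sterility control), with growth and sterility control wells. Triplicate.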

[3] = tested on: Candida albicans; assay: Antifungal activity against Candida albicans ATCC 10231 incubated for 48 hrs under dark condition by broth microdilution method; assay type: functional; details: ATCC 10231, 48 h
In short: (§2)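 CLSI M27-A3 broth microdilution in RPMI-1640, DMSO ≤1%, compounds at 250-0.98 µg/mL final. Inoculum 1-5 × 10^3 CFU/mL. Incubated 48 h at 30 °C in a moist dark chamber, read at OD405. MIC80 and MIC50 taken from % inhibition dose-response curves (mean ± SEM, triplicate). Amphotericin B was the positive control.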

[4] = tested on: Candida albicans; assay: Growth inhibition of Candida albicans ATCC 10231 at 7.8 ug/ml incubated for 48 hrs under dark condition by broth microdilution method relative to control; assay type: functional; details: ATCC 10231, 48 h, read-out: GI; in short: as §1
[5] = tested on: Klebsiella pneumoniae; assay: Antibacterial activity against carbapenemase positive Klebsiella pneumoniae BAA 1705 after 24 hrs by resazurin dye based microdilution assay; assay type: functional; details: BAA 1705, 24 h
In short: (§3)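 MIC taken as the lowest concentration giving visible inhibition and/or by resazurin (1 mg/mL). Gentamicin was the control. Run in duplicate, repeated at least three times.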

[6] = tested on: Neisseria gonorrhoeae; assay: Antibacterial activity against beta lactamase positive Neisseria gonorrhoeae ATCC 31426 by oxidase test; assay type: functional
In short: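 Agar dilution MIC on GC agar with 1% isovitalex containing increasing compound concentrations. Plates inoculated with about 1×10^4 CFU (5 µL). MIC is the lowest concentration that inhibited growth, with growth confirmed by oxidase test. Run in duplicate, repeated at least three times.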

[7] = tested on: Klebsiella pneumoniae; assay: Antibacterial activity against ESBL positive Klebsiella pneumoniae ATCC 700603 after 24 hrs by resazurin dye based microdilution assay; assay type: functional; details: Klebsiella pneumoniae, 700603, 24 h; in short: as §3
[8] = tested on: Cryptococcus neoformans; assay: Growth inhibition of Cryptococcus neoformans ATCC 32264 at 125 ug/ml incubated for 48 hrs under dark condition by broth microdilution method relative to control; assay type: functional; details: ATCC 32264, 48 h, read-out: GI; in short: as §1
[9] = tested on: Candida albicans; assay: Growth inhibition of Candida albicans ATCC 10231 at 62.5 ug/ml incubated for 48 hrs under dark condition by broth microdilution method relative to control; assay type: functional; details: ATCC 10231, 48 h, read-out: GI; in short: as §1
[10] = tested on: Candida albicans; assay: Growth inhibition of Candida albicans ATCC 10231 at 3.4 ug/ml incubated for 48 hrs under dark condition by broth microdilution method relative to control; assay type: functional; details: ATCC 10231, 48 h, read-out: GI
[11] = tested on: Staphylococcus aureus; assay: Antibacterial activity against vancomycin-intermediate Staphylococcus aureus after 24 hrs by resazurin dye based microdilution assay; assay type: functional; in short: as §3
[12] = tested on: Cryptococcus neoformans; assay: Growth inhibition of Cryptococcus neoformans ATCC 32264 at 250 ug/ml incubated for 48 hrs under dark condition by broth microdilution method relative to control; assay type: functional; details: ATCC 32264, 48 h, read-out: GI; in short: as §1
[13] = tested on: Cryptococcus neoformans; assay: Growth inhibition of Cryptococcus neoformans ATCC 32264 at 15.62 ug/ml incubated for 48 hrs under dark condition by broth microdilution method relative to control; assay type: functional; details: ATCC 32264, 48 h, read-out: GI; in short: as §1
[14] = tested on: Cryptococcus neoformans; assay: Growth inhibition of Cryptococcus neoformans ATCC 32264 at 62.5 ug/ml incubated for 48 hrs under dark condition by broth microdilution method relative to control; assay type: functional; details: ATCC 32264, 48 h, read-out: GI; in short: as §1
[15] = tested on: Cryptococcus neoformans; assay: Growth inhibition of Cryptococcus neoformans ATCC 32264 at 7.8 ug/ml incubated for 48 hrs under dark condition by broth microdilution method relative to control; assay type: functional; details: ATCC 32264, 48 h, read-out: GI; in short: as §1
[16] = tested on: Cryptococcus neoformans; assay: Growth inhibition of Cryptococcus neoformans ATCC 32264 at 3.4 ug/ml incubated for 48 hrs under dark condition by broth microdilution method relative to control; assay type: functional; details: ATCC 32264, 48 h, read-out: GI
[17] = tested on: U-937; assay: Cytotoxicity against human U937 cells after 72 hrs by MTT assay; assay type: cell-based; details: u-937, 72 h
In short: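 Exponentially growing U-937 at 1 × 10^5 cells/mL in RPMI-1640 with 10% FBS were exposed to 200, 50, 12.5 and 3.125 µg/mL for 72 h at 37 °C, 5% CO2. MTT for 3 h, stopped with isopropanol/SDS, formazan read at 570 nm, blank-corrected. LC50 by Probit from % viability against untreated cells. Triplicate, at least two independent experiments.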

[18] = tested on: Cryptococcus neoformans; assay: Antifungal activity against Cryptococcus neoformans ATCC 32264 incubated for 48 hrs under dark condition by broth microdilution method; assay type: functional; details: ATCC 32264, 48 h; in short: as §2
[19] = tested on: Candida albicans; assay: Growth inhibition of Candida albicans ATCC 10231 at 125 ug/ml incubated for 48 hrs under dark condition by broth microdilution method relative to control; assay type: functional; details: ATCC 10231, 48 h, read-out: GI; in short: as §1
[20] = tested on: Staphylococcus aureus; assay: Antibacterial activity against methicillin-sensitive Staphylococcus aureus ATCC 25923 after 24 hrs by resazurin dye based microdilution assay; assay type: functional; details: ATCC 25923, 24 h; in short: as §3
[21] = tested on: Candida albicans; assay: Growth inhibition of Candida albicans ATCC 10231 at 31.25 ug/ml incubated for 48 hrs under dark condition by broth microdilution method relative to control; assay type: functional; details: ATCC 10231, 48 h, read-out: GI; in short: as §1
[22] = tested on: Pseudomonas aeruginosa; assay: Antibacterial activity against Pseudomonas aeruginosa ATCC 27853 after 24 hrs by resazurin dye based microdilution assay; assay type: functional; details: ATCC 27853, 24 h; in short: as §3
[23] = tested on: Escherichia coli; assay: Antibacterial activity against Escherichia coli ATCC 25922 after 24 hrs by resazurin dye based microdilution assay; assay type: functional; details: ATCC 25922, 24 h; in short: as §3
[24] = tested on: Cryptococcus neoformans; assay: Growth inhibition of Cryptococcus neoformans ATCC 32264 at 31.25 ug/ml incubated for 48 hrs under dark condition by broth microdilution method relative to control; assay type: functional; details: ATCC 32264, 48 h, read-out: GI; in short: as §1
[25] = tested on: Staphylococcus aureus; assay: Antibacterial activity against methicillin-resistant Staphylococcus aureus ATCC 43300 after 24 hrs by resazurin dye based microdilution assay; assay type: functional; details: ATCC 43300, 24 h
In short: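 Broth microdilution in Mueller Hinton broth, inoculum 5 × 10^5 – 8 × 10^5. Compound stocks diluted in MHB with 5% DMSO and 0.1% Tween 80. Incubation 24 h at 35-37 °C. MIC is the lowest concentration with visible growth inhibition and/or by resazurin (1 mg/mL) read-out. Gentamicin as control. Run in duplicate, replicated at least three times.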

[26] = tested on: Candida albicans; assay: Growth inhibition of Candida albicans ATCC 10231 at 15.62 ug/ml incubated for 48 hrs under dark condition by broth microdilution method relative to control; assay type: functional; details: ATCC 10231, 48 h, read-out: GI; in short: as §1
[27] = tested on: Plasmodium falciparum; assay: Antiplasmodial activity against chloroquine-sensitive Plasmodium falciparum 3D7 assessed as reduction in parasitic LDH activity after 48 hrs by Malstat reagent based […] method; assay type: functional; details: 3D7, 48 h
In short: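 Unsynchronized P. falciparum 3D7 at 0.5% parasitemia and 1% hematocrit in RPMI with 3% Albumax II. Exposed to 100, 25, 6.25 and 1.56 µg/mL for 48 h at 37 °C under 90% N2/5% CO2/5% O2. After three freeze-thaw cycles, LDH measured with Malstat and NBT/PES, 1 h in the dark, read at 650 nm. IC50 by Probit; triplicate, ≥2 experiments.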

[28] = tested on: Leishmania panamensis; assay: Antileshmanial activity against EpiR/GFP fused Leishmania panamensis MHOM/CO/87/UA140 intracellular amastigotes infected in human […] cells after 72 hrs by flow cytometric method; assay type: functional, cell-based; details: MHOM/CO/87/UA140, 72 h
In short: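 PMA-treated U-937 cells (3 × 10^5 cells/mL) infected with stationary-phase GFP L. panamensis promastigotes (15:1), 3 h at 34 °C, then washed. After 24 h, compounds added at 50, 12.5, 3.125 and 0.78 µg/mL for 72 h at 37 °C. EC50 by Probit; triplicate, two experiments.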

With `CC(=O)N1N=C(c2ccc(Br)cc2)CC1c1cccc(Nc2ccnc3cc(Cl)ccc23)c1` (stereo not given) the EC50 [1] was 3.7 µg/mL (≈ 7.12 µM), the inhibition of growth at 250 µg/mL [2] was 29.9% and the MIC50 [3] was ≥ 250 µg/mL. The MIC80 [3] was ≥ 250 µg/mL, the inhibition of growth at 7.8 µg/mL [4] was 13.9% and the MIC [5] was > 1000 µg/mL. The MIC [6] was > 1000 µg/mL, the MIC [7] was > 1000 µg/mL and the inhibition of growth at 125 µg/mL [8] was 48.4%. For the same compound, the inhibition of growth at 62.5 µg/mL [9] was 19.1%, the inhibition of growth at 3.4 µg/mL [10] was 13.7% and the MIC [11] was > 1000 µg/mL. The inhibition of growth at 250 µg/mL [12] was 71.2%, the inhibition of growth at 15.62 µg/mL [13] was 18.3% and the inhibition of growth at 62.5 µg/mL [14] was 23.6%. The inhibition of growth at 7.8 µg/mL [15] was 16.9%, the inhibition of growth at 3.4 µg/mL [16] was 15.4% and the LC50 [17] was 10.2 µg/mL (≈ 19.6 µM). For the same compound, the MIC50 [18] was 250 µg/mL (≈ 481 µM), the MIC80 [18] was ≥ 250 µg/mL and the inhibition of growth at 125 µg/mL [19] was 27.9%. For the same compound, the MIC [20] was > 1000 µg/mL, the inhibition of growth at 31.25 µg/mL [21] was 15.7% and the MIC [22] was > 1000 µg/mL. For the same compound, the MIC [23] was > 1000 µg/mL, the inhibition of growth at 31.25 µg/mL [24] was 19.6% and the MIC [25] was > 1000 µg/mL. The inhibition of growth at 15.62 µg/mL [26] was 15%, the EC50 [27] was 50.1 µg/mL (≈ 96.3 µM) and the EC50 [28] was 3.66 µg/mL (≈ 7.04 µM).
